Data published in ChEMBL document CHEMBL4270636, “5'-Chloro-2,2'-dihydroxychalcone and related flavanoids as treatments for prostate cancer” (Eur J Med Chem, 2018).
pIC50: −log10 of the molar value. The source made the active and inactive calls. The calls are words filed in the database; no cut-off is given here.

Columns and labels:
Androgen receptor = target: T1, Androgen receptor (Homo sapiens, UniProt P10275); experiment: Antagonist activity at AR in human LNCAP cells assessed as reduction in DHT-induced transcriptional activation after 24 hrs by luciferase reporter gene assay; format: cell-based
T1 sequence (P10275 whole entry): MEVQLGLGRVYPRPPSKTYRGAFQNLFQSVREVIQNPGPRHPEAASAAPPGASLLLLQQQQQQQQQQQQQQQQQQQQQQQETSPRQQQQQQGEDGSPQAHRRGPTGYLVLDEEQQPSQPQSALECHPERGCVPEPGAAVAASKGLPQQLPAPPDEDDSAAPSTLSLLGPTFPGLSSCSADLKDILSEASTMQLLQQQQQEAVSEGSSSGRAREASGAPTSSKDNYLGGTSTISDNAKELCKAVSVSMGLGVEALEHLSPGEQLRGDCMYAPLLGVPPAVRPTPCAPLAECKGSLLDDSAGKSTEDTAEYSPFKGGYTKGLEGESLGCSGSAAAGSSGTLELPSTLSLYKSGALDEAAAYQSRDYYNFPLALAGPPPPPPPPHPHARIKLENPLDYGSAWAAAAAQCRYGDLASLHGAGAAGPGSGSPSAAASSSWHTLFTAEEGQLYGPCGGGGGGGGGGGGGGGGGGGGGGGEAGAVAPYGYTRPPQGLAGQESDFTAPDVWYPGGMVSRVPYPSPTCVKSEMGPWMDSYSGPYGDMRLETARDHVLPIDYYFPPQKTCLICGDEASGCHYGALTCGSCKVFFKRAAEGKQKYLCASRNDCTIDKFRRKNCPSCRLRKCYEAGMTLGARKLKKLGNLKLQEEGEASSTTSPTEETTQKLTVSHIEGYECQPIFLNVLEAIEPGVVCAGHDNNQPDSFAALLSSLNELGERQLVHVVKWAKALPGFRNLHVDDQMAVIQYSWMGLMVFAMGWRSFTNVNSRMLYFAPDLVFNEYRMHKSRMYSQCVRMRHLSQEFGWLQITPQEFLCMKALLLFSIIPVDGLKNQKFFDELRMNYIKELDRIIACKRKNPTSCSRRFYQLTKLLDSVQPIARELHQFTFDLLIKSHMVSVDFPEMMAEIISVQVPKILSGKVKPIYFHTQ

LNCaP [1] = experiment: Antiproliferative activity against human LNCAP cells assessed as reduction in cell growth treated every 2 days for 4 days by hemocytometry; format: functional, cell-based
PC-3 [2] = experiment: Antiproliferative activity against human PC3 cells assessed as reduction in cell growth treated every 2 days for 4 days by hemocytometry; format: functional, cell-based
DU-145 = experiment: Antiproliferative activity against human DU145 cells assessed as reduction in cell growth treated every 2 days for 4 days by hemocytometry; format: functional, cell-based
MDA-MB-231 = experiment: Antiproliferative activity against human MDA-MB-231 cells assessed as reduction in cell growth after 72 hrs by sulforhodamine B assay; format: functional, cell-based; details: MDA-MB-231, 72 h
[3] = Antiproliferative activity against human KBVIN cells assessed as reduction in cell growth after 72 hrs by sulforhodamine B assay; format: functional, cell-based
[4] = target: T2, Androgen receptor (Homo sapiens) (UniProt P10275); experiment: Antagonist activity at AR (unknown origin) expressed in human PC3 cells assessed as reduction in DHT-induced transcriptional activation at 3 to 10 uM after 24 hrs by luciferase reporter gene assay; format: cell-based
T2 sequence (whole entry): T1 sequence (P10275 whole entry)
Procedure, shortened: (§1)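 PC-3 cells (AR-negative) co-transfected with wild-type or AR-V7 expression vector plus PSA promoter-luciferase reporter (pGL3PSAp-5.8, 0.5 ug/well); seeded 50,000/well, transfected after 24 h, treated with compounds ± 1 nM DHT for 24 h from 24 h post-transfection; lysed cells read for luciferase activity by luminometer.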

[5] = tested on: Androgen receptor (Homo sapiens), P10275 [UNDEFINED MUTATION]; experiment: Antagonist activity at AR V7 mutant (unknown origin) expressed in human PC3 cells assessed as reduction in DHT-induced transcriptional activation after 24 hrs by luciferase reporter gene assay; format: cell-based; procedure, shortened: as §1
LNCaP [6] = experiment: Antiproliferative activity against human LNCAP cells assessed as reduction in cell growth at 10 uM treated every 2 days for 4 days by hemocytometry; format: functional, cell-based
[7] = target: T2, Androgen receptor (Homo sapiens); experiment: Antagonist activity at AR in human LNCAP cells assessed as reduction in DHT-induced cell growth at 1 to 3 uM treated for every 2 days for 4 days by hemocytometry; format: cell-based
Homo sapiens [8] = organism: Homo sapiens; experiment: Antiproliferative activity against human LNCaP-SF cells assessed as reduction in cell growth at 10 uM treated every 2 days for 4 days by hemocytometry; format: functional, cell-based
Procedure, shortened: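 LNCaP-SF castration-resistant subline cultured 4 days with compound at stated concentrations, with or without 0.1 nM DHT; growth assessed by cell counting.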

[9] = Antiproliferative activity against human PC3-TxR cells assessed as reduction in cell growth treated every 2 days for 4 days by hemocytometry; format: functional, cell-based
[10] = Antiproliferative activity against human PC3/TxR/CxR cells assessed as reduction in cell growth treated every 2 days for 4 days by hemocytometry; format: functional, cell-based
[11] = Antiproliferative activity against human DU145-TxR cells assessed as reduction in cell growth treated every 2 days for 4 days by hemocytometry; format: functional, cell-based
[12] = Antiproliferative activity against human DU145/TxR/CxR cells assessed as reduction in cell growth treated every 2 days for 4 days by hemocytometry; format: functional, cell-based; details: DU-145
A549 [13] = experiment: Antiproliferative activity against human A549 cells assessed as reduction in cell growth after 72 hrs by sulforhodamine B assay; details: A549, 72 h
MCF7 = experiment: Antiproliferative activity against human MCF7 cells assessed as reduction in cell growth after 72 hrs by sulforhodamine B assay; details: MCF7, 72 h
KB = experiment: Antiproliferative activity against human KB cells assessed as reduction in cell growth after 72 hrs by sulforhodamine B assay
PC-3 [14] = experiment: Cell cycle arrest in human PC3 cells assessed as accumulation at Sub-G1 phase at 2 times IC50 after 24 to 48 hrs by propidium iodide staining based flow cytometry; format: functional
A549 [15] = experiment: Cell cycle arrest in human A549 cells assessed as accumulation at G1 phase at 3 times IC50 after 24 to 48 hrs by propidium iodide staining based flow cytometry; format: functional
A549 [16] = experiment: Cell cycle arrest in human A549 cells assessed as accumulation at Sub-G1 phase at 3 times IC50 after 24 to 48 hrs by propidium iodide staining based flow cytometry; format: functional
Homo sapiens [17] = organism: Homo sapiens; experiment: Induction of microtubule depolymerization in human PC3 cells at 2 times IC50 after 24 hrs by […] microscopic analysis; format: cell-based
PC-3 [18] = experiment: Antitumor activity against human PC3 cells xenografted in C.B-17 SCID mouse assessed as tumor growth inhibition at 30 mg/kg, ip administered every 4 days measured during compound dosing; format: functional, organism-based
Procedure, shortened: (§2)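 Male C.B-17 scid mice (purchased at 7 weeks) given 2.0×10⁶ PC-3 cells in 50% matrigel subcutaneously on dorsal side at 8 weeks; at ~50 mm³ tumor, randomized into groups of 5, dosing from second day at 30 mg/kg i.p. every 4 days; tumor volume and body weight followed; mean ± SD.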

Mus musculus = experiment: Toxicity in C.B-17 SCID mouse xenografted with human PC3 cells assessed as body weight loss at 30 mg/kg, ip administered every 4 days; format: organism-based; details: in vivo, 96 h; procedure, shortened: as §2
[19] = tested on: Androgen receptor (Homo sapiens), P10275 [UNDEFINED MUTATION]; details: at 3 to 10 µM
A549 [20] = experiment: Cell cycle arrest in human A549 cells assessed as accumulation at G2/M phase at 3 times IC50 after 24 to 48 hrs by propidium iodide staining based flow cytometry; format: functional
PC-3 [21] = experiment: Cell cycle arrest in human PC3 cells assessed as accumulation at G2/M phase at 200 nM after 24 hrs by propidium iodide staining based flow cytometry; format: functional

## CC(C)Oc1ccccc1/C=C/C(=O)c1cc(Br)ccc1O
Androgen receptor
  pIC50: > 6.00
LNCaP [1]
  pIC50: 5.38
PC-3 [2]
  pIC50: 5.38
DU-145
  pIC50: 5.30

## O=C(/C=C/c1ccccc1O)c1cc(Br)cc(Br)c1O
Androgen receptor
  pIC50: 5.54

## CCOc1ccccc1/C=C/C(=O)c1cc(Br)ccc1O
Androgen receptor
  pIC50: 5.28

## CC(=O)O[C@H]1C(=O)[C@@]2(C)[C@H]([C@H](OC(=O)c3ccccc3)[C@]3(O)C[C@H](OC(=O)[C@H](O)[C@@H](NC(=O)c4ccccc4)c4ccccc4)C(C)=C1C3(C)C)[C@]1(OC(C)=O)CO[C@@H]1C[C@@H]2O [PACLITAXEL]
MDA-MB-231
  pIC50: 8.02
[3]
  pIC50: 5.76

## O=C(/C=C/c1ccccc1O)c1cc(Br)ccc1O
Androgen receptor
  pIC50: 5.06

## COc1ccc(/C=C/C(=O)c2cc(Cl)ccc2O)cc1OC
Androgen receptor
  pIC50: 5.28

## O=C1CC(c2ccccc2O)Oc2ccc(I)cc21 (stereo not given)
Androgen receptor
  pIC50: 5.37

## O=C(/C=C/c1ccccc1O)c1cc(Cl)ccc1O
Androgen receptor
  pIC50: > 6.00
[4]
  inhibition: Active
[5]
  inhibition: Dose-dependent effect
LNCaP [6]
  Activity: Active
[7]
  Activity: Active
LNCaP [1]
  pIC50: 5.45
PC-3 [2]
  pIC50: 5.82
DU-145
  pIC50: 5.35
Homo sapiens [8]
  Activity: Active
[9]
  pIC50: > 5.52
[10]
  pIC50: 5.39
[11]
  pIC50: 5.13
[12]
  pIC50: 5.27
A549 [13]
  pIC50: 5.04
MDA-MB-231
  pIC50: 5.29
MCF7
  pIC50: 5.31
KB
  pIC50: 5.30
[3]
  pIC50: 5.31
PC-3 [14]
  Activity: Active
A549 [15]
  Activity: Active
A549 [16]
  Activity: inactive
Homo sapiens [17]
  Activity: Active
PC-3 [18]
  TGI: Active
Mus musculus
  Activity: Non-Toxic

## COCOc1ccccc1/C=C/C(=O)c1cc(F)ccc1O
Androgen receptor
  pIC50: < 5.00

## O=C(/C=C/c1ccccc1)c1cc(Cl)ccc1O
Androgen receptor
  pIC50: 5.82

## COc1cc(/C=C/C(=O)c2cc(Cl)ccc2O)ccc1O
Androgen receptor
  pIC50: 5.23

## O=C1CC(c2ccccc2O)Oc2c(Br)cc(Br)cc21 (stereo not given)
Androgen receptor
  pIC50: 5.45

## O=C1CC(c2ccccc2O)Oc2cc(O)cc(O)c21 (stereo not given)
Androgen receptor
  pIC50: < 5.00

## O=C(/C=C/c1ccccc1O)c1cc(F)ccc1O
Androgen receptor
  pIC50: 5.85

## O=C1CC(c2ccccc2O)Oc2cc(O)ccc21 (stereo not given)
Androgen receptor
  pIC50: < 5.00

## O=C1CC(c2ccccc2O)Oc2ccccc21 (stereo not given) [2'-HYDROXY-FLAVANONE]
Androgen receptor
  pIC50: > 6.00
[4]
  inhibition: Active
LNCaP [6]
  Activity: Active
[7]
  Activity: Active
LNCaP [1]
  pIC50: 5.26
PC-3 [2]
  pIC50: 5.59
DU-145
  pIC50: 5.39
Homo sapiens [8]
  Activity: Active
[19]
  inhibition: inactive

## COc1ccccc1/C=C/C(=O)c1cc(Cl)ccc1O
Androgen receptor
  pIC50: < 5.00

## COc1ccccc1/C=C/C(=O)c1cc(I)ccc1O
Androgen receptor
  pIC50: 5.76

## COc1ccccc1/C=C/C(=O)c1cc(Br)ccc1O
Androgen receptor
  pIC50: > 6.00
[4]
  inhibition: Active
[5]
  inhibition: Dose-dependent effect
LNCaP [6]
  Activity: Active
[7]
  Activity: Active
LNCaP [1]
  pIC50: 5.30
PC-3 [2]
  pIC50: 5.74
DU-145
  pIC50: 5.21
Homo sapiens [8]
  Activity: Active
[9]
  pIC50: 5.42
[10]
  pIC50: 5.43
[11]
  pIC50: 5.35
[12]
  pIC50: 5.29
A549 [13]
  pIC50: 5.07
MDA-MB-231
  pIC50: 5.01
MCF7
  pIC50: 4.85
KB
  pIC50: 4.79
[3]
  pIC50: 4.95
PC-3 [14]
  Activity: Active
A549 [20]
  Activity: Active
A549 [16]
  Activity: inactive
PC-3 [18]
  TGI: inactive

## COc1ccc(O)c(C(=O)/C=C/c2ccccc2OC)c1
Androgen receptor
  pIC50: > 6.00
LNCaP [1]
  pIC50: 5.14
PC-3 [2]
  pIC50: 5.13
DU-145
  pIC50: < 5.00

## COc1ccc2c(c1)OC(c1ccccc1O)CC2=O (stereo not given)
Androgen receptor
  pIC50: < 5.00

## COc1ccc2c(c1)C(=O)CC(c1ccccc1OC)O2 (stereo not given)
Androgen receptor
  pIC50: < 5.00

## O=c1cc(-c2ccccc2O)oc2ccccc12
Androgen receptor
  pIC50: > 6.00
LNCaP [1]
  pIC50: < 5.00

## O=C(/C=C/c1ccccc1O)c1cc(I)ccc1O
Androgen receptor
  pIC50: 5.79

## O=C1CC(c2ccccc2O)Oc2ccc(O)cc21 (stereo not given)
Androgen receptor
  pIC50: 5.56

## CNC(=O)c1ccc(N2C(=S)N(c3ccc(C#N)c(C(F)(F)F)c3)C(=O)C2(C)C)cc1F
LNCaP [6]
  Activity: inactive

## COc1ccccc1/C=C/C(=O)c1cc(F)ccc1O
Androgen receptor
  pIC50: 5.30

## O=C(/C=C/c1ccc2c(c1)OCO2)c1cc(Cl)ccc1O
Androgen receptor
  pIC50: 5.36

## O=C(/C=C/c1ccc(O)cc1)c1cc(Cl)ccc1O
Androgen receptor
  pIC50: 5.23

## COc1ccc2oc(-c3ccccc3OC)cc(=O)c2c1
Androgen receptor
  pIC50: 5.21

## COc1ccc(/C=C\c2cc(OC)c(OC)c(OC)c2)cc1O
PC-3 [21]
  Activity: Active

## CCCOc1ccccc1/C=C/C(=O)c1cc(Br)ccc1O
Androgen receptor
  pIC50: 5.40

## O=C1CC(c2ccccc2O)Oc2ccc(Br)cc21 (stereo not given)
Androgen receptor
  pIC50: 5.75

## O=C1CC(c2ccccc2O)Oc2ccc(Cl)cc21 (stereo not given)
Androgen receptor
  pIC50: 5.77

## COc1ccccc1/C=C/C(=O)c1ccccc1O
Androgen receptor
  pIC50: 5.46
